From ChEMBL document CHEMBL1151198, “A new antimalarial quassinoid from Simaba orinocensis” (J Nat Prod, 2004)
Converted amounts (≈) assume the structure as drawn. The source made the active and inactive calls. The rule behind the calls is not given here.

Tests used:
[1] = system: Leishmania donovani; test: Antileishmanial activity against Leishmania donovani promastigotes after 48 hrs by alamar blue assay; format: functional, organism-based
[2] = system: Plasmodium falciparum; test: Antimalarial activity against chloroquine-resistant Plasmodium falciparum W2 by LDH assay; format: functional, organism-based
[3] = Selectivity index, ratio of IC50 for african green monkey (Cercopithecus aethiops) Vero cells to IC50 for chloroquine-resistant Plasmodium falciparum W2; format: toxicity, cell-based; conditions: read-out: Ratio IC50
[4] = system: Vero; test: Cytotoxicity against african green monkey kidney Vero cells; format: cell-based; conditions: Chlorocebus sabaeus
[5] = Selectivity index, ratio of IC50 for african green monkey (Cercopithecus aethiops) Vero cells to IC50 for chloroquine-sensitive Plasmodium falciparum D6; format: toxicity, cell-based; conditions: read-out: Ratio IC50
[6] = Inhibition of protein biosynthesis in mouse Krebs cells assessed as firefly luciferase activity at 10 uM after 1 hr by translation assay relative to control; format: functional
Outline: (§1)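 In vitro Krebs cell translation system read by firefly and renilla luciferase. Compounds at 10 or 2 µM; anisomycin 10 µM as reference and 0.5% DMSO as vehicle control. Values are average luciferase activity relative to control.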

[7] = Inhibition of protein biosynthesis in mouse Krebs cells assessed as renilla luciferase activity at 2 uM after 1 hr by translation assay relative to control; format: functional; outline: as §1
[8] = system: HeLa; test: Inhibition of translation in human HeLa cells at 2 uM by 35S-methionine metabolic labeling study; format: functional, cell-based
[9] = system: SK-OV-3; test: Cytotoxicity against human SKOV3 cells after 48 hrs by neutral red staining; format: functional, cell-based; conditions: SK-OV-3, 48 h
Outline: (§2)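 Human tumour lines: SK-MEL (malignant melanoma), KB (epidermal carcinoma), BT-549 (ductal carcinoma) and SK-OV-3 (ovary carcinoma). Compounds tested up to a maximum of 10 µg/mL, with doxorubicin as reference. IC50 given in µg/mL as mean ± SEM of three determinations.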

[10] = system: HeLa; test: Inhibition of protein synthesis in human HeLa cells assessed as translation at 2 uM by [35S]methionine metabolic labeling study; format: functional; set-up: scale not given: the % may be the effect or the level left
[11] = system: Plasmodium falciparum; test: Antimalarial activity against chloroquine-sensitive Plasmodium falciparum D6 by LDH assay; format: functional, organism-based
[12] = target: Intercellular adhesion molecule (ICAM-1), Integrin alpha-L/beta-2 (Homo sapiens) (UniProt P20701+P05362+P05107); test: Inhibition of LFA1/ICAM1-mediated HL60 cell aggregation; format: cell-based; conditions: HL-60
Outline: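 Primary screen for LFA-1/ICAM-1-mediated cell aggregation run together with an XTT cell-proliferation read-out. Aggregation potency is reported as a minimum inhibitory concentration in µg/mL.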

[13] = Inhibition of protein biosynthesis in mouse Krebs cells assessed as renilla luciferase activity at 10 uM after 1 hr by translation assay relative to control; format: functional; outline: as §1
[14] = Specific index, ratio of IC50 for human HL60 cells to MIC for LFA1/ICAM1; format: functional, HL-60
Outline: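 Index calculated as XTT-assay IC50 (µg/mL) divided by the MIC from the LFA-1/ICAM-1-mediated aggregation primary screen (µg/mL). XTT IC50 values are given as mean ± SEM of three determinations.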

[15] = system: SK-MEL; test: Cytotoxicity against human SK-MEL cells after 48 hrs by neutral red staining; format: functional, cell-based; outline: as §2
[16] = system: BT-549; test: Cytotoxicity against human BT549 cells after 48 hrs by neutral red staining; format: functional, cell-based; conditions: BT-549, 48 h; outline: as §2
[17] = system: HeLa; test: Inhibition of translation in human HeLa cells at 10 uM by 35S-methionine metabolic labeling study; format: functional, cell-based
[18] = system: RAW264.7; test: Inhibition of iNOS production in LPS-activated mouse RAW264.7 cells after 20 hrs; format: functional, cell-based; conditions: RAW264.7, 20 h
Outline: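 iNOS assay in RAW 264.7 cells, with L-NMMA, APDC and dexamethasone as reference inhibitors. IC50 in µg/mL, mean ± SEM of three determinations.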

[19] = Specific index, ratio of IC50 for mouse RAW264.7 to IC50 for iNOS production in mouse RAW264.7
Outline: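 Index calculated as the MTT IC50 in RAW 264.7 cells divided by the iNOS IC50 in the same cells.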

[20] = system: RAW264.7; test: Cytotoxicity against mouse RAW264.7 cells after 2 days by MTT assay; format: cell-based; conditions: RAW264.7, 48 h
Outline: (§3)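 MTT viability assay, run on CHO-ICAM-1 cells and, separately, on RAW 264.7 cells. IC50 in µg/mL, mean ± SEM of three determinations.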

[21] = system: HL-60; test: Cytotoxicity against human HL60 cells by XTT assay; format: cell-based
Outline: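 XTT proliferation read-out combined with the primary assay for inhibitors of LFA-1/ICAM-1-mediated cell aggregation. IC50 in µg/mL, mean ± SEM of three determinations.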

[22] = system: KB; test: Cytotoxicity against human KB cells after 48 hrs by neutral red staining; format: functional, cell-based; outline: as §2
[23] = Inhibition of protein biosynthesis in mouse Krebs cells assessed as firefly luciferase activity at 2 uM after 1 hr by translation assay relative to control; format: functional; outline: as §1
[24] = target: Intercellular adhesion molecule (ICAM-1), Integrin alpha-L/beta-2 (Homo sapiens, UniProt P05107+P05362+P20701); test: Inhibition of LFA1/ICAM1-mediated adhesion of HL60 cells to CHO-ICAM1 cells; format: cell-based, HL-60
Outline: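 Secondary LFA-1/ICAM-1-mediated adhesion assay using HL-60 cells and CHO-ICAM-1 cells, with cytochalasin B as standard. IC50 in µg/mL, mean ± SEM of three determinations.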

[25] = system: HeLa; test: Inhibition of protein synthesis in human HeLa cells at 2 uM by [35S]methionine metabolic labeling study; format: functional
[26] = system: CHO; test: Cytotoxicity against CHO cells transfected with ICAM1 by MTT assay; format: cell-based; conditions: Cricetulus griseus; outline: as §3
[27] = system: HeLa; test: Inhibition of protein synthesis in human HeLa cells assessed as translation at 10 uM by [35S]methionine metabolic labeling study; format: functional; set-up: scale not given: the % may be the effect or the level left
[28] = system: HeLa; test: Inhibition of protein synthesis in human HeLa cells at 10 uM by [35S]methionine metabolic labeling study; format: functional
[29] = Specific index, ratio of IC50 for CHO cells to IC50 for LFA1/ICAM1
Outline: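 Ratio of the MTT IC50 against CHO-ICAM-1 cells to the IC50 from the secondary LFA-1/ICAM-1-mediated adhesion assay, in which HL-60 cells adhere to CHO-ICAM-1 cells. IC50 values are in µg/mL, as mean ± SEM of three determinations.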

[30] = Inhibition of protein biosynthesis in mouse Krebs cells assessed as renilla luciferase activity at 0.4 uM after 1 hr by translation assay relative to control; format: functional
Outline: (§4)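 In vitro Krebs cell-extract translation system with firefly and Renilla luciferase read-outs, reported as average relative luciferase values. Compounds were tested at fixed concentrations (0.4–10 µM). DMSO (0.5%) served as vehicle control.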

[31] = system: HeLa; test: Inhibition of translation in human HeLa cells at 0.4 uM by 35S-methionine metabolic labeling study; format: functional, cell-based
[32] = Inhibition of protein biosynthesis in mouse Krebs cells assessed as firefly luciferase activity at 0.4 uM after 1 hr by translation assay relative to control; format: functional; outline: as §4

Intercellular adhesion molecule (ICAM-1), Integrin alpha-L/beta-2, sequence (P20701 whole entry): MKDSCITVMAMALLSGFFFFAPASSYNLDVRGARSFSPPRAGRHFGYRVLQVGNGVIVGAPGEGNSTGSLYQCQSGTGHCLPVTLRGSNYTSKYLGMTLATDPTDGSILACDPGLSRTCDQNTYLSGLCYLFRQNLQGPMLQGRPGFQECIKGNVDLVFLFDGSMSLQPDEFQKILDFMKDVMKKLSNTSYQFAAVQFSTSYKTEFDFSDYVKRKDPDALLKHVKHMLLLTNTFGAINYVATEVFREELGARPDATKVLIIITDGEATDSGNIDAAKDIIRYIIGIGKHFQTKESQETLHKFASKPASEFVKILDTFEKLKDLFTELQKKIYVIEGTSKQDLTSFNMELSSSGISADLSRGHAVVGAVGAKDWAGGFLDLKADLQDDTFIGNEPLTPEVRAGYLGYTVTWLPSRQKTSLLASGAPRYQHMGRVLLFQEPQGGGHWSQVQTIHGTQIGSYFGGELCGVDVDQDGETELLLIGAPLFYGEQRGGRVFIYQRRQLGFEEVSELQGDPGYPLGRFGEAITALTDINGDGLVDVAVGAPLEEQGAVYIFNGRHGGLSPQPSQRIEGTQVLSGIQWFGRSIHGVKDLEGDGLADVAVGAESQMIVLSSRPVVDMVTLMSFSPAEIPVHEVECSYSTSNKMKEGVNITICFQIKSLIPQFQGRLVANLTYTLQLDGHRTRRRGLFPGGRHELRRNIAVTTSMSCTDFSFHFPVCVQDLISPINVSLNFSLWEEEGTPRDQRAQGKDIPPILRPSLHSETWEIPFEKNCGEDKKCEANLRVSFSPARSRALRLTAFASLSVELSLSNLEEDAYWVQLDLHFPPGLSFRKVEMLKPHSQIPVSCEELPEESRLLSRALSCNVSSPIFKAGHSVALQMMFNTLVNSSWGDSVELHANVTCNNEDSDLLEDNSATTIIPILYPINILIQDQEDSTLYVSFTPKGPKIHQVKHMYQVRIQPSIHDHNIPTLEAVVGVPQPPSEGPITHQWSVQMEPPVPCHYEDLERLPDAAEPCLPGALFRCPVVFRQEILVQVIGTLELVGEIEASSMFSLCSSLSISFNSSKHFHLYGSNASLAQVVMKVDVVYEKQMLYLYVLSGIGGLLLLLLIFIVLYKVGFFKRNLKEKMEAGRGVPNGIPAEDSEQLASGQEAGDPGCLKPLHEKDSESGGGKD
Intercellular adhesion molecule (ICAM-1), Integrin alpha-L/beta-2, sequence (P05362 whole entry): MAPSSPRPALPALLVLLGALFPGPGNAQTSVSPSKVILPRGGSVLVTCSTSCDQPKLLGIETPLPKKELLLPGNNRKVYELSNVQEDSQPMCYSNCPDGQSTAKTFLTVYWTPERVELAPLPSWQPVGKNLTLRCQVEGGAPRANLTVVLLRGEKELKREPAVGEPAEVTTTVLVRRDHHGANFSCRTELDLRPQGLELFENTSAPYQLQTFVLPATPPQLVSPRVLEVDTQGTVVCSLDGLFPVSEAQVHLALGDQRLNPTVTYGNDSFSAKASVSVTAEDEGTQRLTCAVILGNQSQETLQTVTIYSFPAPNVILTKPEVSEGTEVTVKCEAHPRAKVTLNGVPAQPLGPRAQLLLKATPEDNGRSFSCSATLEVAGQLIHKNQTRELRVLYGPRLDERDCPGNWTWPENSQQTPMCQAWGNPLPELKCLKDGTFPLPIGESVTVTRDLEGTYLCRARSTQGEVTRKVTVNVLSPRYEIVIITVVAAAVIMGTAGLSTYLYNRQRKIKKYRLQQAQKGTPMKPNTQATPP
Intercellular adhesion molecule (ICAM-1), Integrin alpha-L/beta-2, sequence (P05107 whole entry): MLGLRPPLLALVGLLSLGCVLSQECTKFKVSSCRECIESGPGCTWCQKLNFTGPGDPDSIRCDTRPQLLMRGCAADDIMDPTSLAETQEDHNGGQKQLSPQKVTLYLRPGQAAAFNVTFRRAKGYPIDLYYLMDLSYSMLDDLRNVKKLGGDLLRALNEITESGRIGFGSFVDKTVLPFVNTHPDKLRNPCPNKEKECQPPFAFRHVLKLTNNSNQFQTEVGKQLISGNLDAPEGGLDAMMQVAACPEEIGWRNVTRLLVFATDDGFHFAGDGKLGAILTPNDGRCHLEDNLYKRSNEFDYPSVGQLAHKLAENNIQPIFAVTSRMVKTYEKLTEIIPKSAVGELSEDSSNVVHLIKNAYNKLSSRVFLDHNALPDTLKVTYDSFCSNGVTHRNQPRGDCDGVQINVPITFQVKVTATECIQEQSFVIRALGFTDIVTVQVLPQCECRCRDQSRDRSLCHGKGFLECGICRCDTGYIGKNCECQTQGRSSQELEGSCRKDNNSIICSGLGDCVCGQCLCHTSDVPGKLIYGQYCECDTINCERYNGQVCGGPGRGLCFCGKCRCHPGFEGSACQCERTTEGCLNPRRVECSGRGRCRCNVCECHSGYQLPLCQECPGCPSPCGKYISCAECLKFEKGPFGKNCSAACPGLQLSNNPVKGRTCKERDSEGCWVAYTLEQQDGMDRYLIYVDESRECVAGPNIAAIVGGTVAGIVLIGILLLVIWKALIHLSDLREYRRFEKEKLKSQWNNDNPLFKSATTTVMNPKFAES

Compound | IC50 [1] | IC90 [1] | IC50 [2] | selectivity ratio [3] | IC50 [4] | selectivity ratio [5] | Activity [6] | Activity [7] | Activity [8] | IC50 [9] | Activity [10] | IC50 [11] | MIC [12] | Ratio [14] | IC50 [18] | Ratio [19] | IC50 [20] | IC50 [21] | IC50 [24] | IC50 [26] | other results
C[C@@H]1CC[C@H]2[C@@H](C)C(=O)O[C@@H]3O[C@@]4(C)CC[C@@H]1[C@]32OO4 [ARTEMISININ] | 36 µg/mL (≈ 128 µM) | > 50 µg/mL | 0.0085 µg/mL (≈ 0.0301 µM) | > 1180 | > 10 µg/mL | > 699 |  |  |  |  |  |  |  |  |  |  |  |  |  |  | 
CC[C@@H](C)C(=O)O[C@H]1C(=O)O[C@@H]2C[C@H]3C(C)=CC(=O)[C@@H](O)[C@]3(C)[C@H]3[C@@H](OC(C)=O)[C@H](OC(C)=O)[C@]4(C)OC[C@]32[C@@H]14 | > 50 µg/mL | > 50 µg/mL | 1.7 µg/mL (≈ 3.02 µM) | > 14 | > 23.8 µg/mL | > 7.4 | 0.42 | 0.87 | inactive | > 10 µg/mL | 100% | 3.2 µg/mL (≈ 5.69 µM) | 20.8 µg/mL (≈ 37 µM) | 1.9 | 23 µg/mL (≈ 40.9 µM) | 1 | 24 µg/mL (≈ 42.7 µM) | 40 µg/mL (≈ 71.1 µM) | > 44.4 µM | 39 µg/mL (≈ 69.3 µM) | Activity [13]: 0.52; IC50 [15]: > 10 µg/mL; IC50 [16]: > 10 µg/mL; Activity [17]: inactive; IC50 [22]: > 10 µg/mL; Activity [23]: 1.34; inhibition at 2 µM [25]: 0%
COc1ccc(C[C@H]2NC[C@H](O)[C@H]2OC(C)=O)cc1 [ANISOMYCIN] |  |  |  |  |  |  | <0.01 |  |  |  |  |  |  |  |  |  |  |  |  |  | Activity [13]: <0.01; Activity [17]: Active; Activity [27]: 0%; inhibition at 10 µM [28]: 98.5%
C=C1[C@@H](C)[C@H]2[C@H](Cc3ccccc3)NC(=O)[C@]23OC(=O)/C=C/[C@H](O)CCC[C@@H](C)C/C=C/[C@H]3[C@@H]1O [CYTOCHALASIN B] |  |  |  |  |  |  |  |  |  |  |  |  | 2.3 µg/mL (≈ 4.8 µM) | 17.2 | 5.6 µg/mL (≈ 11.7 µM) | 1.1 | 6.5 µg/mL (≈ 13.6 µM) | 40 µg/mL (≈ 83.4 µM) | 14.8 µM | 0.26 µg/mL (≈ 0.542 µM) | Ratio [29]: 0.04
CC[C@@H](C)C(=O)O[C@H]1C(=O)O[C@@H]2C[C@H]3C(C)=CC(=O)[C@@H](O)[C@]3(C)[C@H]3[C@@H](O)[C@H](O)[C@]4(C)OC[C@]32[C@@H]14 [SIMALIKALACTONE D] | 0.035 µg/mL (≈ 0.0731 µM) | 0.2 µg/mL (≈ 0.418 µM) | 0.00367 µg/mL (≈ 0.00767 µM) | 613 | 2.3 µg/mL (≈ 4.81 µM) | 750 |  | 0.09 | Active | 0.3 µg/mL (≈ 0.627 µM) | 1.5% | 0.003 µg/mL (≈ 0.00627 µM) | 0.01 µg/mL (≈ 0.0209 µM) | 2.5 | 0.76 µg/mL (≈ 1.59 µM) |  | 0.08 µg/mL (≈ 0.167 µM) | 0.025 µg/mL (≈ 0.0522 µM) | > 52.2 µM | 0.032 µg/mL (≈ 0.0669 µM) | Activity [30]: 0.25; IC50 [15]: 0.28 µg/mL (≈ 0.585 µM); IC50 [16]: 0.3 µg/mL (≈ 0.627 µM); Activity [31]: Active; Activity [32]: 0.17; IC50 [22]: 1 µg/mL (≈ 2.09 µM); Activity [23]: 0.05; inhibition at 2 µM [25]: 98.5%
N.S=C(S)N1CCCC1 [PYRROLIDINE DITHIOCARBAMIC ACID, AMMONIUM SALT] |  |  |  |  |  |  |  |  |  |  |  |  |  |  | 21 µg/mL | <0.02 | < 0.4 µg/mL |  |  |  | 
